In ChEMBL document CHEMBL1141319, “Cinnamic ester derivatives from Oxalis pes-caprae (Bermuda buttercup)” (2007):
Activity calls are given as the source filed them. The rule behind the calls is not given here.

Tests used:
Lactuca sativa [1] = experiment: Phytotoxicity against Lactuca sativa assessed as inhibition of seed germination relative to control; format: functional; parameters: concentration or dose not given beside the values
How it was run: (§1)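 Lettuce seeds (cv. Napoli V.F.), selected for uniformity, 25 per 50 mm dish on filter paper with 5 mL test solution in 10 mM MES pH 6. Tested at 10^-4 M, diluted to 10-5–10-7 M. Dishes sealed and kept at 25 °C in the dark, with germination counted daily for 5 days. Seedlings frozen at -20 °C before measuring. Four replicates with parallel controls; results given as % difference from control, Student's t test.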

Lactuca sativa [2] = experiment: Phytotoxicity against Lactuca sativa assessed as inhibition of root length at 0.1 mM relative to control; format: functional; parameters: scale not given: the % may be the effect or the level left; how it was run: as §1
Lactuca sativa [3] = experiment: Phytotoxicity against Lactuca sativa assessed as inhibition of shoot length at 100 uM relative to control; format: functional; parameters: scale not given: the % may be the effect or the level left; how it was run: as §1
Lactuca sativa [4] = experiment: Phytotoxicity against Lactuca sativa assessed as inhibition of root length upto 0.1 uM relative to control; format: functional, organism-based; how it was run: as §1
Lactuca sativa [5] = experiment: Phytotoxicity against Lactuca sativa assessed as inhibition of radical length at 0.1 uM to 0.1 mM relative to control; format: functional; parameters: scale not given: the % may be the effect or the level left; how it was run: as §1
Lactuca sativa [6] = experiment: Phytotoxicity against Lactuca sativa assessed as inhibition of shoot length at 0.1 uM to 0.1 mM relative to control; format: functional; parameters: scale not given: the % may be the effect or the level left; how it was run: as §1
Lactuca sativa [7] = experiment: Phytotoxicity against Lactuca sativa assessed as inhibition of seed germination at 1 to 10 nM relative to control; format: functional, organism-based
Lactuca sativa [8] = experiment: Phytotoxicity against Lactuca sativa assessed as inhibition of shoot length at 1 to 10 nM relative to control; format: functional, organism-based

| Structure (SMILES) | Activity (Lactuca sativa [1]) | Activity (Lactuca sativa [2]) | Activity (Lactuca sativa [3]) | Activity (Lactuca sativa [4]) | Activity (Lactuca sativa [5]) | Activity (Lactuca sativa [6]) | Activity (Lactuca sativa [7]) | Activity (Lactuca sativa [8]) |
| --- | --- | --- | --- | --- | --- | --- | --- | --- |
| COc1cc(/C=C/C(=O)OCCOC(C)=O)cc(OC)c1OC | 10% | >=80% | 60% | – | – | – | – | – |
| COc1cc(/C=C/C(=O)OCCO)cc(OC)c1O | 10% | – | 30% | – | – | – | – | – |
| COc1cc(/C=C/C(=O)OCCO)cc(OC)c1OC | 10% | – | 30% | – | – | – | – | – |
| COc1cccc(OC(=O)/C=C/c2cc(OC)c(OC)c(OC)c2)c1 | 10% | – | 60% | – | – | – | – | – |
| COc1cc(/C=C/C(=O)Oc2cccc(O)c2)cc(OC)c1O | 10% | >=80% | 60% | – | – | – | – | – |
| COc1cc(/C=C/C(=O)Oc2cccc(O)c2)cc(OC)c1OC | 10% | >=80% | 60% | – | – | – | – | – |
| O=C(/C=C/c1ccc(O)c(O)c1)OCCO | 10% | >=80% | 100% | Active | 100% | 100% | inactive | inactive |
